A selection: hits, their analogues and other compounds. The true share with any hit is near 1.6%.
dFosB act – mouse delta FosB homodimer activation; AID 493131; P13346; hit rate 0.99% among 340,000; purified delta FosB, TAMRA-CDK5 oligo fluorescence polarization; percent of positive-control signal above neutral wells; activation, % at 25 µM;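 active = mean activation above about 17%, with every replicate also reaching it, limit read from the data, passing the limit was not always enough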
PvdQ inh – P. aeruginosa PvdQ acylase inhibition. purified PvdQ acylase, fluorescence plate reader. inhibition, % at 10 µM. hit rate 0.063% among 340,000; in the data active = inhibition above about 30%, passing the limit was not always enough;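 also: 0% = vehicle neutral wells and 100% = reference inhibitor wells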
SR-BI uptake up – activators of SR-BI mediated HDL lipid uptake; CHO ldlA[mSR-BI] cells, DiI-HDL uptake fluorescence, 3 h; 100 = double the neutral-control signal; activation, % at 12.5 µM; hit rate 0.096% among 320,000;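 active = mean replicate activation of at least 60% and every replicate at or above 60%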;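 also: 0% = median plate neutral-control signal and 100% = twice that signal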
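System: LDL receptor-deficient CHO ldlA cells overexpressing murine SR-BI | Timing: 3 h uptake period with compound, 37 °C | Medium: HEPES-buffered (25 mM, pH 7.4) F12 plus 0.5% BSA | Dosing: Single-point compound dose | Signal: Bottom-read fluorescence, 550/595 nm | Read-out: Retained DiI signal reflecting DiI-HDL uptake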
RAD54 inh – blocks human RAD54 Holliday junction branch migration; AID 602329; hit rate 0.14% among 360,000; inhibition, % at 10.4 µM; Q92698; FAM/BHQ fluorescence;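 active = mean normalized replicate activity at least 40 and at least half of replicates scoring 40 or more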;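 also: 0% = median of neutral control wells and 100% = median of positive control wells; inhibitors cause a drop in the FAM fluorescence signal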
SR-BI DiI inh – blocks mouse SR-BI lipid uptake from DiI-HDL | Q61009 | ldlA[mSR-BI] CHO cells, DiI-HDL uptake fluorescence, 3 h | inhibition, % at 12.5 µM | hit rate 0.96% among 320,000;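 active = mean replicate inhibition of at least 70% and a set share of replicates each scoring 70 or more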;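 also: 0% = median of neutral control wells and 100% = median of positive control wells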
Target sequence (Q61009 whole entry, looked up): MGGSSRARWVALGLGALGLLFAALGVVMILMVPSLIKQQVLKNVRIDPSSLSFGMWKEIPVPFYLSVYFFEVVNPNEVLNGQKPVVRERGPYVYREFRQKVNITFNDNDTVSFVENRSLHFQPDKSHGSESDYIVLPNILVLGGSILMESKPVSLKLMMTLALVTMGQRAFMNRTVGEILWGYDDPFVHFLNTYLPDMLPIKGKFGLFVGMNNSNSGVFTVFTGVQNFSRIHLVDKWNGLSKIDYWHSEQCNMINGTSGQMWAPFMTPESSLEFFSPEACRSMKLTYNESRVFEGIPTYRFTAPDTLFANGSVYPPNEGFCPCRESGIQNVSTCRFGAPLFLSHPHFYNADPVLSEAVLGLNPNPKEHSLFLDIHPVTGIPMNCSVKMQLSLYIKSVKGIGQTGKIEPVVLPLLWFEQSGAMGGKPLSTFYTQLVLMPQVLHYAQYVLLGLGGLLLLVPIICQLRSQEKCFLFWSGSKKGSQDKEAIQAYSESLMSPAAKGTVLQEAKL
S100A4 inh HTS – S100A4-myosin IIA interaction inhibition; hit rate 0.14% among 360,000; S100A4/TAMRA-MyoIIA peptide fluorescence polarization; inhibition, % at 10.7 µM; AID 652163; P26447;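 active = mean inhibition of at least 70% across replicates, with every replicate also reaching that level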
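Test system: S100A4 monomer protein; Medium: HEPES pH 7.2 with CaCl2, KCl, NaCl, DTT, Triton; Probe or stimulus: TAMRA-labelled myosin IIA heavy-chain peptide probe, 5 nM; Doses: one dose per compound; Times: polarization read 5 min after assay mix addition, stable 5–60 min; Benchmarks: neutral control DMSO, positive control TFP.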
Numbers without * were called inactive; u = inconclusive; x = no result shown.

SMILES	dFosB act	PvdQ inh	SR-BI uptake up	RAD54 inh	SR-BI DiI inh	S100A4 inh HTS
COc1cc(/C=N/Nc2ccccc2[N+](=O)[O-])cc(OC)c1O	-4	-8	-79	8	79*	1
CCC(=O)Nc1ccc(-c2cc(-c3ccccc3)nc(-c3ccc(NC(=O)CC)cc3)n2)cc1	5	-13	103*	x	-103	x
COc1ccc(/C=C2\SC(=S)N(CCC(=O)Nc3ccc(O)cc3)C2=O)cc1	34*	-7	-33	-11	33	4
CCN(CC)CCN(C(=O)c1ccc2ccccc2c1)c1nc2cc3c(cc2s1)OCO3	53*	7	-41	-2	41	2
C=CCOC(=O)c1ccc(-n2cnc(C)n2)nc1	-1	71*	4	x	-4	x
COc1ccc2c3c(n(C)c2c1)[C@H](CO)N(C)CC31CN(S(=O)(=O)c2cccc(F)c2)C1	x	x	x	x	x	23
CC=Cc1ccc2n(c1=O)C[C@@H]1[C@@H](CO)[C@H](C(=O)Nc3ccc(-c4ccccc4)cc3)[C@H]2N1C(C)=O (mixture of isomers)	x	x	x	x	x	-5
COc1cccc(C(=O)Nc2ccc3c(c2)C(=O)N(C)C[C@H](OC)[C@H](C)CN(C)[C@@H](C)CO3)c1	x	x	x	4	x	-5
Oc1ccc(-c2nccs2)cc1	-5	-1	73*	-8	-73	-4
C[C@@H]1CN([C@H](C)CO)C(=O)c2cc(NC(=O)Nc3ccc(C(F)(F)F)cc3)ccc2O[C@H]1CN(C)S(C)(=O)=O	x	x	x	2	x	-8
O=[N+]([O-])c1nn(-c2ccc(Cl)cc2)n(O)c1=NCc1ccccc1	-1	41*	x	-8	x	2
CN(C)c1cc(NC(=O)CN2CCCC2)c2ccccc2n1	7	-18	21	78*	-21	2
C[C@H]1CN([C@@H](C)CO)C(=O)Cc2cc(NS(=O)(=O)c3ccccc3)ccc2O[C@H]1CN(C)S(C)(=O)=O	x	x	x	2	x	-24
Cc1ccc(NC(=O)c2cc(Cl)ccc2[N+](=O)[O-])cc1C	-9	-3	-2	x	2	x
CCC(C(=O)Nc1ccc(OC)c(Cl)c1)c1ccccc1 (stereo unspecified)	-11	-13	-14	x	14	1
CN(C)/C=C1\C=C2C(=O)c3ccccc3N2C1=O	3	-11	-9	x	9	76*
CCN(C(=O)COC(=O)c1cc(-c2ccccc2)nc2c1c(C)nn2-c1ccccc1)C1CCS(=O)(=O)C1 (stereo unspecified)	-3	7	-50	x	50	2
N#CC(c1ccccc1)c1ccc(=O)[nH]n1 (stereo unspecified)	6	9	34	x	-34	1
CCNC(=O)C[C@@H]1CC[C@H]2[C@@H](COC[C@H](O)CN2C(=O)C2CCOCC2)O1	x	x	x	-2	x	-42
COc1ccc(/C=C\C(=O)NCC(=O)N/N=C/c2cccc(OC)c2O)cc1	47*	-12	11	5	-11	-2
O=C(NNc1c2ccccc2nc2ccccc12)c1ccc(Cl)cc1	-9	-8	x	-9	x	1
CCSc1ccccc1C(=O)Nc1ccc([N+](=O)[O-])cc1OC	-1	7	-84	x	84*	-1
O=C(CN1CCOCC1)N[C@H]1CC[C@H](CCNC(=O)C2CCC2)O[C@@H]1CO	x	x	x	-4	x	8
COC(=O)c1[nH]c2cc(C)ccc2c1NC(=O)CN1CCN(c2ccccc2OC)CC1	-1	-9	-76	-6	76*	x
COc1c(C=O)cc2c3c1CCCN3CCC2	5	-1	9	-2	-9	-14
COc1ccccc1/C=N/NC(=O)c1ccc(-c2ccccc2)cc1	u	-11	-79	x	79*	x
c1ccc(-c2nc(N3CCCCCC3)c3ccccc3n2)nc1	-25	-3	-1	56*	1	x
Cc1ccc(N(C(C)C(=O)O)S(=O)(=O)c2c(C)[nH]c(=O)[nH]c2=O)cc1 (stereo unspecified)	16*	0	x	5	x	13
C[C@@H]1CN([C@H](C)CO)C(=O)c2cc(NC(=O)C3CCCCC3)ccc2O[C@@H](C)CCCCO[C@H]1CN(C)Cc1ccc(C(F)(F)F)cc1	x	x	x	-3	x	x
